Here are results for 11 compounds from ChEMBL document CHEMBL5230144, “Synthesis and Biological Evaluation of Celastrol Derivatives with Improved Cytotoxic Selectivity and Antitumor Activities” (J Nat Prod, 2021).

The target in series [1] is T1, Heat shock protein HSP 90-beta/Hsp90 co-chaperone Cdc37 (Homo sapiens, UniProt P08238+Q16543). Nature of the series: Disruption of His-tagged full length HSP90 (unknown origin)/GST-tagged Cdc37 (unknown origin) measured after 1 hr by HTRF method. In kind it is protein-complex assay. Put shortly: (§1)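 HTRF in PBS with […], pH 7.3: His-tagged full-length Hsp90 and GST-tagged Cdc37 (each 250 nM final) with compound, 37 °C for 1 h. Anti-GST-Cryptate and anti-6His-XL665 then added for 0.5 h at 37 °C. Time-resolved fluorescence read at ex 320 nm, em 665/620 nm; ratio (665/620) × 10 000.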
T1 sequence (P08238 whole entry): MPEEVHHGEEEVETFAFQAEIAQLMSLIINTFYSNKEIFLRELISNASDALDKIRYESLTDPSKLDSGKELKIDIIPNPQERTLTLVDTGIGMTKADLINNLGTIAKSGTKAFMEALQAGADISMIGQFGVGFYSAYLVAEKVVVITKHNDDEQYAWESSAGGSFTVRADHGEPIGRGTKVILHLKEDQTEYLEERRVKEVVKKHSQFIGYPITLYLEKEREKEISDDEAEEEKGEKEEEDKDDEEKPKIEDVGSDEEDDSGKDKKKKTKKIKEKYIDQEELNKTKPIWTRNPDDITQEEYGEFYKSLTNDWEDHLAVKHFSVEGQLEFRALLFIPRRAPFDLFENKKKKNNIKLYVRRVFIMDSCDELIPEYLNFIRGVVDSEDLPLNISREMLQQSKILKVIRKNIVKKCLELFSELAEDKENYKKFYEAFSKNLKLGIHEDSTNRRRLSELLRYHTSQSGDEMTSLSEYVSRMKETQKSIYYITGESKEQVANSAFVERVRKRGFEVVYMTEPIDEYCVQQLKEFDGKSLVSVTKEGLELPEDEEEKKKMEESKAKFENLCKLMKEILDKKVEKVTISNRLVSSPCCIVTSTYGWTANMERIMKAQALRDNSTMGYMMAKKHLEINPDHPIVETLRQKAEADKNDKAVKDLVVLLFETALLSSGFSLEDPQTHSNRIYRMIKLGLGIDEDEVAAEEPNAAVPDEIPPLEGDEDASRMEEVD
T1 sequence (Q16543 whole entry): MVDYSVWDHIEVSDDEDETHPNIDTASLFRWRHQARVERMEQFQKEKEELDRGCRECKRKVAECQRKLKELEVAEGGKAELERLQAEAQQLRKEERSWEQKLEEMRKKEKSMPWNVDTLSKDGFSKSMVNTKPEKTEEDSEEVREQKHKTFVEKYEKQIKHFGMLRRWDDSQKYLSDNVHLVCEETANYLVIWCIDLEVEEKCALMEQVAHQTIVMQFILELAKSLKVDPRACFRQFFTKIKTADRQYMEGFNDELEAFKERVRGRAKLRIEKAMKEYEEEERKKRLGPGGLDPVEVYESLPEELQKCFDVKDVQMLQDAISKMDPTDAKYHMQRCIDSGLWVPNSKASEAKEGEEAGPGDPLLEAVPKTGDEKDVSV

Series [2] deals with T1, Heat shock protein HSP 90-beta/Hsp90 co-chaperone Cdc37. The series can be described thus: Disruption of His-tagged full length HSP90 (unknown origin)/GST-tagged Cdc37 (unknown origin) at 50 uM measured after 1 hr by HTRF method. It counts as protein-complex assay. In outline: as §1
Series [3] can be described thus: Cytotoxicity against human mesenchymal bone marrow stem cells measured after 48 hrs by MTT assay. It counts as toxicity, cell-based.
The test system of series [4] is A549. Nature of the series: cells. To be noted: Homo sapiens, A549, 48 h.
In series [5] the test system is MDA-MB-231. Nature of the series: cells. To be noted: Homo sapiens, MDA-MB-231, 48 h.
The subject of series [6] is KB. Nature of the series: cells. To be noted: Homo sapiens, 48 h.
Series [7] deals with MCF7. Nature of the series: cells. The conditions noted are these: Homo sapiens, MCF7, 48 h.
Series [8] in a line: Toxicity in nude mouse xenografted with human MDA-MB-231 cells assessed as decrease of body weight at 10 mg/kg, po measured after 26 days. In kind it is organism-based. To be noted: in vivo, 624 h, time 26 day. Put shortly: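 Female athymic nude mice, 5−6 weeks old, carrying MDA-MB-231 xenografts; randomized at about 100 mm³ tumor volume, n = 6 per group. Groups were vehicle, carboplatin 10 mg/kg, celastrol 10 mg/kg and test compound 10 mg/kg oral. Body weight tracked from day 16 to day 26; blood counts taken on the last day.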

Series [9] in a line: Toxicity in nude mouse xenografted with human MDA-MB-231 cells assessed as decrease of white blood cells at 10 mg/kg, po measured after 26 days. In kind it is organism-based. The conditions noted are these: in vivo, 624 h, time 26 day. In outline:
(§2)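 Female athymic nude mice (5–6 weeks) bore MDA-MB-231 xenografts and were randomized (n = 6) at a mean tumor volume of about 100 mm³. They received 10 mg/kg orally, with vehicle and carboplatin (10 mg/kg) groups. On the final day of administration, a routine blood examination counted white blood cells, red blood cells and platelets, compared against vehicle.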

The nature of series [10]: Toxicity in nude mouse xenografted with human MDA-MB-231 cells assessed as decrease of red blood cells at 10 mg/kg, po measured after 26 days. To be noted: in vivo, 624 h, time 26 day. It counts as organism-based. In outline:
as §2

Series [11] is described as follows: Toxicity in nude mouse xenografted with human MDA-MB-231 cells assessed as decrease of platelets at 10 mg/kg, po measured after 26 days. In kind it is organism-based. The conditions noted are these: in vivo, 624 h, time 26 day. In outline: as §2
Series [12] in a line: Toxicity in nude mouse xenografted with human MDA-MB-231 cells assessed as damage to liver at 10 mg/kg, po measured after 26 days by Hand E staining method. It counts as organism-based. To be noted: in vivo, 624 h, time 26 day. In outline:
(§3)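 Female athymic nude mice (5–6 weeks) bore MDA-MB-231 xenografts and were randomized (n = 6) once tumors averaged about 100 mm³. They were dosed orally at 10 mg/kg, alongside vehicle and carboplatin (10 mg/kg) groups. On the last day of administration, heart, liver, lungs and kidneys were examined by HE staining.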

Series [13] is described as follows: Toxicity in nude mouse xenografted with human MDA-MB-231 cells assessed as damage to heart at 10 mg/kg, po measured after 26 days by Hand E staining method. The conditions noted are these: in vivo, 624 h, time 26 day. It counts as organism-based. In outline:
as §3

Series [14] is described as follows: Toxicity in nude mouse xenografted with human MDA-MB-231 cells assessed as damage to lungs at 10 mg/kg, po measured after 26 days by Hand E staining method. In kind it is organism-based. To be noted: in vivo, 624 h, time 26 day. Put shortly: as §3
Series [15] can be described thus: Toxicity in nude mouse xenografted with human MDA-MB-231 cells assessed as damage to kidney at 10 mg/kg, po measured after 26 days by Hand E staining method. In kind it is organism-based. To be noted: in vivo, 624 h, time 26 day. In outline:
as §3

Series [16] concerns HUVEC. The series can be described thus: Antimigratory activity against human HUVEC cells assessed as inhibition of cell migration at 0.1 uM measured after 12 to 24 hrs by wound scratch assay. In kind it is functional, cell-based. The conditions noted are these: time 12-24 hrs. In outline: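 HUVEC monolayers were scratched and treated, with wound closure imaged at 0, 12 and 24 h. Migration was quantified as a migration ratio relative to 0 h.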

Calls of active or inactive are those of the source. The rule behind the calls is not given here.

For the compound `C#CCOC(=O)[C@]1(C)CC[C@]2(C)CC[C@]3(C)C4=CC=C5C(=CC(=O)C(O)=C5C)[C@]4(C)CC[C@@]3(C)[C@@H]2C1`, half-maximal inhibition in series [1] (IC50) was put at 1700 nM.

With `CC1=C(O)C(=O)C=C2C1=CC=C1[C@@]2(C)CC[C@@]2(C)[C@@H]3C[C@](C)(C(=O)OCc4ccccc4C)CC[C@]3(C)CC[C@]12C`, the half-inhibitory concentration (IC50) in series [1] came out at 10000 nM.

Take `COCCOC(=O)[C@]1(C)CC[C@]2(C)CC[C@]3(C)C4=CC=C5C(=CC(=O)C(O)=C5C)[C@]4(C)CC[C@@]3(C)[C@@H]2C1`: the midpoint of inhibition in series [1], the IC50, lay at 6700 nM.

Consider `CC1=C(O)C(=O)C=C2C1=CC=C1[C@@]2(C)CC[C@@]2(C)[C@@H]3C[C@](C)(C(=O)OCc4ccccc4)CC[C@]3(C)CC[C@]12C`, for which, in series [2], the inhibition was 90.1%. In addition, the IC50 in series [1] amounted to 2400 nM; in [4], 1300 nM; in series [5], 400 nM; in series [6], 600 nM; in [7] it was 700 nM. This compound returned a concentration for half-maximal inhibition (IC50) at 48 h in series [3] of 1000 nM.

The compound `C#CCOC(=O)[C@]1(C)CC[C@]2(C)CC[C@]3(C)C4=CC=C5C(=CC(=O)C(OC(=O)N6CCC(N7CCCCC7)CC6)=C5C)[C@]4(C)CC[C@@]3(C)[C@@H]2C1` showed a concentration for half-maximal inhibition (IC50) at 48 h in series [3] of 2800 nM. Besides, the Activity entry in [8] is recorded as “Toxic”; in [9], “Non-Toxic”; in [10], “Non-Toxic”; in series [11], “Non-Toxic”; in series [12], “Non-Toxic”; in [13] it was “Non-Toxic”. Moreover, the Activity entry in [14] and in series [15] was “Non-Toxic” in each case. Besides, half-maximal inhibition in series [5] (IC50) was put at 200 nM.

On to `CC1=C(O)C(=O)C=C2C1=CC=C1[C@@]2(C)CC[C@@]2(C)[C@@H]3C[C@](C)(C(=O)OCc4cccc(C)c4)CC[C@]3(C)CC[C@]12C`, for which the half-inhibitory concentration (IC50) in [1] came to 6200 nM.

In turn, `CCOC(=O)[C@]1(C)CC[C@]2(C)CC[C@]3(C)C4=CC=C5C(=CC(=O)C(O)=C5C)[C@]4(C)CC[C@@]3(C)[C@@H]2C1` gave an inhibition in series [2] of 85.7%. Also, the IC50 in series [4] is 1700 nM; in [5], 700 nM; in series [6], 1000 nM; in series [7], 1000 nM.

For the compound `CC1=C(O)C(=O)C=C2C1=CC=C1[C@@]2(C)CC[C@@]2(C)[C@@H]3C[C@](C)(C(=O)OCC4CCCCC4)CC[C@]3(C)CC[C@]12C`, the IC50 in series [1] came to 2900 nM.

For the compound `CC1=C(O)C(=O)C=C2C1=CC=C1[C@@]2(C)CC[C@@]2(C)[C@@H]3C[C@](C)(C(=O)O)CC[C@]3(C)CC[C@]12C` [CELASTROL], the inhibition in [2] was determined as 82.3%. The compound further gave an IC50 at 48 h in [3] of 700 nM. For the same compound, the Activity entry in series [9], in series [10], in series [11], in [12], in series [13] and in [14] was “Toxic” throughout. The Activity entry in series [15] is “Toxic”. The result in [16] was inactive. The half-inhibitory concentration (IC50) in [4] was found to be 1800 nM; in series [5] it was 900 nM; in [6] it was 1700 nM; in [7], 1200 nM.

In [2], `COC(=O)[C@]1(C)CC[C@]2(C)CC[C@]3(C)C4=CC=C5C(=CC(=O)C(O)=C5C)[C@]4(C)CC[C@@]3(C)[C@@H]2C1` [PRISTIMERIN] gave an inhibition of 83.1%. In addition, the IC50 in [4] came out at 1100 nM; in series [5], 800 nM; in [6] it was 900 nM; in series [7], 900 nM.

For `CCCOC(=O)[C@]1(C)CC[C@]2(C)CC[C@]3(C)C4=CC=C5C(=CC(=O)C(O)=C5C)[C@]4(C)CC[C@@]3(C)[C@@H]2C1`, the inhibition in series [2] was found to be 87.4%. In addition, the concentration for half-maximal inhibition (IC50) in [4] was 1100 nM; in series [5] it was 800 nM; in [6], 600 nM; in [7], 500 nM.
